Active and inactive are the calls of the source. The rule behind the calls is not given here.
What was measured:
[1] = test system: HCT-116; assay: Cytotoxicity against human HCT116 cells assessed as reduction in cell growth after 72 hrs by MTT assay; assay type: cell-based; details: HCT-116, 72 h
[2] = test system: SW480; assay: Cytotoxicity against human SW480 cells assessed as reduction in cell growth after 72 hrs by MTT assay; assay type: cell-based; details: SW480, 72 h
[3] = test system: NCM460; assay: Cytotoxicity against human NCM460 cells assessed as reduction in cell growth after 72 hrs by MTT assay; assay type: cell-based; details: NCM460, 72 h
[4] = test system: Chorioallantoic membrane; assay: Antiangiogenic activity in Leghorn chicken fertilized egg chorioallantoic membrane at 10 nM/egg measured after 48 hrs by CAM assay; assay type: functional, tissue-based; details: Gallus gallus
Method in brief: (§1)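 Fertile Leghorn eggs incubated at 37.8°C, 40% humidity; window opened on day 7; compound, sunitinib or 0.9% NaCl mixed with DMSO applied on filter paper onto CAM; 48 h incubation, methanol fixation, photography; nascent vessels counted.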

[5] = test system: HUVEC; assay: Antiangiogenic activity against VEGF-induced HUVEC assessed as inhibition of cell proliferation preincubated for 30 mins followed by VEGF addition measured after 24 hrs by MTT assay; assay type: functional, cell-based; details: Homo sapiens
Method in brief: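 HUVECs seeded 24 h, starved 16 h in M200 with 2% FBS, pretreated 30 min with compound at 0.1, 1, 10, 20 or 40 μM, then stimulated with VEGF (25 ng/mL) for 24 h; viability read by MTT; IC50 determined.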

[6] = test system: Chorioallantoic membrane; assay: Antiangiogenic activity in Leghorn chicken fertilized egg chorioallantoic membrane measured after 48 hrs by CAM assay; assay type: functional, tissue-based; details: Gallus gallus; method in brief: as §1
[7] = test system: HUVEC; assay: Antiangiogenic activity against HUVEC assessed as inhibition of cell proliferation measured […] by MTT assay; assay type: functional, cell-based; details: Homo sapiens, 0.5 h
[8] = test system: Mus musculus; assay: Antiangiogenic activity in Matrigel plug angiogenic Balb/c mouse model assessed as impaired vascularization by measuring loss of red colour in VEGF-supplemented matrigel at 20 to 60 mg/kg, sc measured after 15 days; assay type: functional, organism-based
Method in brief: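 Balb/c nude mice (6–8 weeks), three groups, injected subcutaneously with 400 μL Matrigel alone or with VEGF (250 ng/mL) and/or compound; after 15 days plugs removed, weighed and photographed.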

SMILES	IC50 [1] [µM]	IC50 [2] [µM]	IC50 [3] [µM]	Activity [4]	IC50 [5] [µM]	Activity [6]	IC50 [7] [µM]	Activity [8]
O=C(c1cccc(/C=C2\CC(=O)N(c3ccccc3)C2=O)c1)N1CCOCC1	> 100	> 100	> 100	Active	–	–	–	–
O=C(Nc1ccc(Cl)cc1)c1cccc(/C=C2\CC(=O)N(c3ccccc3)C2=O)c1	> 100	> 100	> 100	Active	–	–	–	–
CCc1cccc(NC(=O)c2cccc(/C=C3\CC(=O)N(c4ccc(C)cc4)C3=O)c2)c1	41.5	65.3	> 100	–	–	–	–	–
Cc1ccc(N2C(=O)C/C(=C\c3cccc(C(=O)Nc4cccc(F)c4)c3)C2=O)cc1	> 100	96.9	> 100	–	–	–	–	–
Cc1ccc(N2C(=O)C/C(=C\c3cccc(C(=O)Nc4ccc(Cl)cc4)c3)C2=O)cc1	> 100	> 100	> 100	–	–	–	–	–
O=C(Nc1ccc(OC(F)F)cc1)c1cccc(/C=C2\CC(=O)N(c3ccccc3)C2=O)c1	> 100	> 100	> 100	–	–	–	–	–
Cc1ccc(NC(=O)c2cccc(/C=C3\CC(=O)N(c4ccccc4)C3=O)c2)cc1C	> 100	> 100	> 100	–	–	–	–	–
O=C(Nc1cccc(F)c1)c1cccc(/C=C2\CC(=O)N(c3ccccc3)C2=O)c1	> 100	> 100	> 100	–	–	–	–	–
CSc1cccc(NC(=O)c2cccc(/C=C3\CC(=O)N(c4ccccc4)C3=O)c2)c1	65.2	74.3	> 100	–	–	–	–	–
CCCCCN1C(=O)C/C(=C\c2cccc(C(=O)Nc3ccc(OC)cc3)c2)C1=O	> 100	> 100	> 100	–	–	–	–	–
COc1ccc(NC(=O)c2cccc(/C=C3\CC(=O)N(c4ccccc4)C3=O)c2)cc1	> 100	> 100	> 100	Active	–	–	–	–
CCCCN1C(=O)C/C(=C\c2cccc(C(=O)Nc3cccc(CC)c3)c2)C1=O	75.3	83.2	> 100	–	–	–	–	–
CCCCNC(=O)c1cccc(/C=C2\CC(=O)N(Cc3ccccc3)C2=O)c1	95	> 100	> 100	–	–	–	–	–
CCOc1ccc(NC(=O)c2cccc(/C=C3\CC(=O)N(Cc4ccccc4)C3=O)c2)cc1	41.7	73.2	> 100	–	–	–	–	–
CCc1ccc(NC(=O)c2cccc(/C=C3\CC(=O)N(c4ccccc4)C3=O)c2)cc1	> 100	> 100	> 100	–	–	–	–	–
O=C(NC1CCCCC1)c1cccc(/C=C2\CC(=O)N(c3ccccc3)C2=O)c1	> 100	> 100	> 100	Active	–	–	–	–

SMILES	IC50 [1] [µM]	IC50 [2] [µM]	IC50 [3] [µM]	Activity [4]	IC50 [5] [µM]	Activity [6]	IC50 [7] [µM]	Activity [8]
O=C(Nc1ccc(Cl)cc1)c1cccc(/C=C2\CC(=O)N(Cc3ccccc3)C2=O)c1	> 100	> 100	> 100	–	–	–	–	–
CCc1cccc(NC(=O)c2cccc(/C=C3\CC(=O)N(c4ccccc4)C3=O)c2)c1	81.2	88.6	> 100	–	–	–	–	–
O=C(c1cccc(/C=C2\CC(=O)N(c3ccccc3)C2=O)c1)N1CCCC1	> 100	> 100	> 100	Active	–	–	–	–
CCN(CC)CCNC(=O)c1c(C)[nH]c(/C=C2\C(=O)Nc3ccc(F)cc32)c1C [SUNITINIB]	–	–	–	–	3.63	Active	6.46	–
O=C(NCc1ccccc1)c1cccc(/C=C2\CC(=O)N(c3ccccc3)C2=O)c1	> 100	> 100	> 100	Active	–	–	–	–
COc1ccc(OC)c(NC(=O)c2cccc(/C=C3\CC(=O)N(c4ccccc4)C3=O)c2)c1	> 100	> 100	> 100	–	–	–	–	–
Cc1cccc(NC(=O)c2cccc(/C=C3\CC(=O)N(c4ccccc4)C3=O)c2)c1	> 100	> 100	> 100	–	–	–	–	–
COc1ccc(NC(=O)c2cccc(/C=C3\CC(=O)N(c4ccccc4)C3=O)c2)c(C)c1	> 100	> 100	> 100	–	–	–	–	–
Cc1ccc(NC(=O)c2cccc(/C=C3\CC(=O)N(c4ccccc4)C3=O)c2)cc1	> 100	> 100	> 100	–	–	–	–	–
O=C(Nc1ccc(F)cc1)c1cccc(/C=C2\CC(=O)N(c3ccccc3)C2=O)c1	> 100	> 100	> 100	–	–	–	–	–
COc1ccc(NC(=O)c2cccc(CC3CC(=O)N(c4ccc(C)cc4)C3=O)c2)cc1 (stereo not given)	> 100	> 100	> 100	–	–	–	–	Active
O=C(Nc1ccccc1)c1cccc(/C=C2\CC(=O)N(c3ccccc3)C2=O)c1	> 100	> 100	> 100	–	–	–	–	–
CCOc1ccc(NC(=O)c2cccc(/C=C3\CC(=O)N(c4ccccc4)C3=O)c2)cc1	84.8	91.5	> 100	–	–	–	–	–
CCc1cccc(NC(=O)c2cccc(/C=C3\CC(=O)N(Cc4ccccc4)C3=O)c2)c1	80.6	91.5	> 100	–	–	–	–	–
COc1cc(NC(=O)c2cccc(/C=C3\CC(=O)N(c4ccccc4)C3=O)c2)cc(OC)c1OC	> 100	> 100	> 100	–	–	–	–	–

From ChEMBL document CHEMBL4396917, “Synthesis and biological evaluation of novel benzylidene-succinimide derivatives as noncytotoxic antiangiogenic inhibitors with anticolorectal cancer activity in vivo” (Eur J Med Chem, 2019)
